From PubChem
Most compounds without a hit are left out; they make up all but 2.6% or so of the library.
Yeast growth inh = reduces growth of yeast BB579 in restrictive medium; S. cerevisiae BB579 growth, OD615, 48 h; inhibition, % at 10 µM; 0.51% of 140,000 active; AID 804;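 active = inhibition above a set limit, 3 SD over the mean compound inhibition, cut at about 44% in these data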
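System: Saccharomyces cerevisiae DeaD strain BB579, replicative lifespan model yeast. Buffer or medium: restrictive glucose-based CSMM-D medium. Doses: one dose, 10 µM compound with 0.25% DMSO. Timing: 4 h preincubation and 48 h exposure at 30 °C. Detection: turbidity as optical density at 615 nm. Benchmarks: amphotericin B 10 µg/mL, positive.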
RAM inhibit = inhibitors of the yeast RAM network. 1.8% of 190,000 active. inhibition, % at 50 µM. S. cerevisiae dse1pr::URA3 reporter, 5-FOA growth OD615, 2 d; analog-sensitive cbk1-as2 kinase mutant strain;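 active = inhibition above a set limit, 3 SD over mean compound inhibition, cut at about 8.4% in these data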;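 note: 0% = DMSO-only wells with no growth and 100% = 10 µM 1-NA-PP1 full growth; inhibition rescues growth on 5-FOA so higher OD means more RAM inhibition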
Yeast life ext = yeast lifespan extension. S. cerevisiae growth with nicotinamide, OD615; deaD strain in restrictive glucose medium. inhibition of the nicotinamide effect, % at 10 µM. 0.68% of 130,000 active;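 active = inhibition above a set limit, placed 3 SD over the median of all compounds, cut at about 26% in these data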;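 note: 0% = nicotinamide-treated wells and 100% = cells grown without nicotinamide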
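Measured by: optical density (absorbance) at 615 nm; System: modified budding yeast, DeaD strain; Medium: restrictive CSMM-D dextrose medium; Timing: 4 h preincubation then 48 h treatment at 30 °C.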
Starred values were filed as active, the others as inactive; . = not tested or not shown.

SMILES	Yeast growth inh	RAM inhibit	Yeast life ext
O=C(COC(=O)/C=C/c1ccccc1)Nc1cccc(Oc2ccccc2)c1	-29.9	8.9*	0.7
CC(C)CN(CC(C)C)S(=O)(=O)N1CCC(C(=O)NCc2ccc3c(c2)OCO3)CC1	.	5.0	.
O=C(NNC(=S)NCc1ccc(Cl)cc1)c1ccc2c(c1)OCO2	.	0.3	.
O=C(CSc1nc2cc(Cl)ccc2s1)Nc1cccc(S(=O)(=O)N2CCOCC2)c1	-24.3	7.5	-0.3
COc1ccc(C(=O)C(OC(=O)c2ccccc2Cl)c2ccccc2)cc1 (stereo unspecified)	-37.4	10.7*	3.5
O=C(Cn1c(=O)n(-c2ccc(F)cc2)c(=O)c2sccc21)c1ccccc1	-38.6	0.8	5.3
CCc1cccc(CC)c1NC(=S)NCCc1c(C)[nH]c2ccc(C)cc12	32.0	6.7	-0.6
COc1cccc(Oc2cn[nH]c2-c2ccc(OC)cc2O)c1	-21.1	-2.1	-21.8
O=C(Nc1ccccc1F)c1ccco1	-19.3	1.9	.
O=C(CC(Nc1cccc(Cl)c1Cl)C(=O)OCC(=O)c1cccs1)c1ccccc1 (stereo unspecified)	-2.6	9.0*	-4.6
FC(F)(F)C(F)(F)c1nnc2ccc(-n3ccnc3)nn12	.	2.2	.
C#CCn1c(=NC(=O)c2sc3ccccc3c2Cl)sc2cc(S(N)(=O)=O)ccc21	-36.8	4.0	3.7
Cc1ccc(NC(=O)C2C(=O)N(C)c3ccccc32)cc1 (stereo unspecified)	-23.0	0.3	27.9*
Nc1c(C(=O)Nc2ccccc2F)sc2nc(-c3ccco3)ccc12	-73.1	9.2*	-1.2
CCOC(=O)C1=C(C)NC(C)=C(C(=O)OCC)C1/C=C/c1ccccc1	-0.7	2.5	-0.9
COc1cccc(C(=O)NNC(=O)Cc2cccs2)c1	.	0.6	.
CCOc1cc(N2CCOCC2)c(OCC)cc1NC(=O)c1ccc(OC(C)C)cc1	.	8.8*	.
O=C(NCCO)C(O)C(O)C(=O)NCCO (stereo unspecified)	.	1.3	.
COc1ccc(S(=O)(=O)N2CCCC(C(F)(F)F)C2)cc1 (stereo unspecified)	.	0.1	.
CC(C)NC(=O)COC(=O)c1ccccc1C(=O)c1ccccc1	.	3.5	.
CC1CCCN(C(=O)CSc2nnc(-c3ccncc3)n2C)C1 (stereo unspecified)	.	1.2	.
O=C(Oc1ccccc1/C=C\C(=O)c1cc2ccccc2o1)c1cccc(F)c1	-12.4	10.1*	0.0
Cc1ccccc1-c1nc2cc(Cl)ccc2o1	-35.7	4.1	-21.6
Cc1ccccc1/C=N\NC(=O)c1ccccc1-n1cccc1	.	3.2	.
COC(=O)C(OC(=O)c1ccc(OC)cc1)C(=O)OC	-11.8	0.0	.
SMILES	Yeast growth inh	RAM inhibit	Yeast life ext
CC(C)CC(N=Cc1c(O)c2ccccc2oc1=O)C(=O)O (stereo unspecified)	.	0.7	.
COc1ccc(-c2cc(C(F)(F)F)nc(SCc3cccc(C(=O)O)c3)n2)cc1	-34.1	3.8	-8.7
COc1ccc(NS(=O)(=O)c2cc(NC(=O)c3cc(=O)c4ccccc4o3)ccc2OC)cc1	.	9.6*	.
COc1cc(CC(=O)N(c2ccccc2)c2nc(C)cs2)cc(OC)c1OC	.	0.2	.
Cc1ccc(NC(=S)NCC(C)CSc2ccc(Cl)cc2)cc1 (stereo unspecified)	.	1.5	.
O=C(NC(=S)Nc1nc2c(s1)CCCC2)c1ccc(C(=O)c2ccccc2)cc1	-33.0	4.1	2.1
CC(C)CNC(=O)CN(C1CCCCC1)S(C)(=O)=O	43.6*	0.5	-0.7
CC(=O)Oc1c(C)c(=O)n(C)c2ccccc12	-15.3	1.2	-0.9
O=C(NC(=S)Nc1cccc(Cl)c1N1CCCCC1)c1cccs1	-21.1	9.4*	2.8
COC(=O)CSc1nc2ccccc2o1	-26.0	0.7	-25.9
Cc1ccccc1NC(=S)NCCSc1ccc(Cl)cc1	.	1.3	.
CSc1c(C#N)sc(=S)n1-c1ccc(C)cc1	.	1.9	.
O=C(/C=C/c1ccccc1)NC(NC(=S)Nc1ccc(Cl)cc1)C(Cl)(Cl)Cl (stereo unspecified)	-43.4	10.2*	-8.8
COc1ncccc1-c1nnn(-c2ccc(Cl)c(Cl)c2)n1	.	8.8*	.
COc1ccc(-c2nnc(SCc3c(C)noc3C)o2)cc1	.	-0.5	.
O=c1cnnc(N/N=C/C2CC=CCC2)[nH]1 (stereo unspecified)	.	1.3	.
COCC(C)OC(=O)/C(C#N)=C\c1coc2ccc(C)cc2c1=O (stereo unspecified)	63.5*	-0.9	5.3
O=C(c1cnn(-c2ccccc2)c1)c1ccc2ccccc2c1O	-10.1	10.4*	-10.1
CCOc1ccc2nc(NCCNC(=O)Nc3cccc(C)c3)c(C#N)cc2c1	-27.3	3.4	-13.8
